The text below walks through data of ChEMBL document CHEMBL3098049, “Concise synthesis and biological evaluation of 2-Aroyl-5-amino benzo[b]thiophene derivatives as a novel class of potent antimitotic agents” (J Med Chem, 2013).

Experiment [1] is described as follows: Cytotoxicity against human Molt4/C8 cells assessed as growth inhibition after 48 hrs by coulter counting analysis. Conditions: MOLT-4, 48 h. It counts as functional, cell-based. The procedure, abridged:
(§1)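 Cells suspended at (3−5) × 10⁵ cells/mL and mixed 1:1 with compound dilutions. Incubated 48 h at 37 °C, counted with a Coulter counter. IC₅₀ = concentration inhibiting proliferation by 50%. Mean of at least three independent experiments.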

Experiment [2] can be described thus: Cytotoxicity against human CEM/0 cells assessed as growth inhibition after 48 hrs by coulter counting analysis. Conditions: CCRF-CEM. It counts as functional, cell-based.
A further experiment deals with L1210. The experiment is described as follows: Cytotoxicity against mouse L1210 cells assessed as growth inhibition after 48 hrs by coulter counting analysis. Conditions: L1210, 48 h. It counts as functional, cell-based. The procedure, abridged: as §1
Experiment [3] can be described thus: Cytotoxicity against mouse FM3A/0 cells assessed as growth inhibition after 48 hrs by coulter counting analysis. Conditions: FM3A/0, 48 h. Format: functional, cell-based.
Another experiment concerns HeLa. Briefly: Cytotoxicity against human HeLa cells assessed as growth inhibition after 48 hrs by coulter counting analysis. Format: functional, cell-based.
The subject of experiment [4] is MNNG-HOS. Briefly: Antitumor activity against human MNNG-HOS cells xenografted in Balb/c-nu mouse assessed as reduction in tumor weight at 50 mg/kg, ip administered once every 3 days for 9 days measured after day 18. The settings on record: HOS-TE85. Also on record: dose 50 mg/kg. It counts as functional, organism-based. The procedure, abridged:
(§2)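 MNNG/HOS osteosarcoma cells grown to exponential phase, suspended in FBS-free MEM (10⁷ cells/mL), 0.1 mL injected into back hypodermis of nude mice. At ~100 mm³, 12 mice randomised to three groups (vehicle, CA-4P in isotonic saline, test in 5% DMSO/olive oil). 50 mg/kg ip at 0.01 mL/g on days 0, 3, 6, 9. Tumour volume and body weight tracked; tumours excised and weighed day 18; […].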
For orientation: Xenograft models place foreign cells or tissue in a host animal.

The subject of experiment [5] is MNNG-HOS. Briefly: Antitumor activity against human MNNG-HOS cells xenografted in Balb/c-nu mouse assessed as tumor growth inhibition at 50 mg/kg, ip administered once every 3 days for 9 days measured on day 18 relative to vehicle-treated control. It counts as functional. Conditions: HOS-TE85, ip, route intraperitoneal, read-out: TGI. The essentials: as §2
Experiment [6] addresses T1, Tubulin (Homo sapiens) (UniProt P68371+Q9H4B7+P0DPH7+P68366+Q13509+Q71U36+P04350+Q3ZCM7+P07437+P68363+Q9BQE3+Q6PEY2+Q13885+Q9BVA1+Q9BUF5). Briefly: Displacement of [3H]-colchicine from tubulin (unknown origin) at 5 uM after 10 mins relative to control. Format: protein-complex assay. Background: Displacement assays read how much labelled ligand stays bound in the presence of the test substance.

Experiment [7] is described as follows: Inhibition of bovine brain tubulin polymerization preincubated for 15 mins followed by GTP addition measured for 20 mins by turbidometric analysis. Also on record: species or system Bos taurus.
The target in experiment [8] is T1, Tubulin (Homo sapiens). The experiment is described as follows: Displacement of [3H]-colchicine from tubulin (unknown origin) at 1 uM after 10 mins relative to control. Format: protein-complex assay.

Calls of active or inactive are those of the source. The calls are words filed in the database; no cut-off is given here.

`COc1ccc(C(=O)c2cc3cc(N)cc(OC)c3s2)cc1`: the IC50 in experiment [1] was 6.5 µM; in experiment [2] it was 6.1 µM; with L1210 it was greater than 10 µM; in experiment [3], greater than 10 µM.
For `CNc1cc(OC)c2sc(C(=O)c3cc(OC)c(OC)c(OC)c3)cc2c1`, the IC50 in experiment [1] came out at 0.074 µM; in the experiment with L1210 it was 0.067 µM; in the experiment on HeLa it was 0.066 µM; in experiment [3] it was 0.19 µM.
Regarding `COc1cc(C(=O)c2cc3cc(NC(C)=O)cc(OC)c3s2)cc(OC)c1OC`, the IC50 was determined as 0.098 µM in [1], 0.069 µM with HeLa and 0.34 µM in experiment [3].
Consider `C=C(Br)C(=O)Nc1cc(OC)c2sc(C(=O)c3cc(OC)c(OC)c(OC)c3)cc2c1`, for which the IC50 in experiment [1] turned out to be 0.28 µM; in [2], 0.26 µM; with L1210, 0.096 µM; in the experiment with HeLa it was 0.76 µM; in experiment [3] it was 0.2 µM.
Take `COc1ccc(/C=C\c2cc(OC)c(OC)c(OC)c2)cc1OP(=O)(O)O` [FOSBRETABULIN DISODIUM]: in the experiment on MNNG-HOS [4], the outcome was Active. Also, the inhibition in vivo at 50 mg/kg in the experiment on MNNG-HOS [5] was 32%.
Turning to `COc1ccc(C(=O)c2cc3cc(N)cc(OC)c3s2)cc1OC`, the IC50 in [1] was found to be 1.7 µM; in experiment [2], 1.4 µM; in the experiment with L1210 it was 1.9 µM; in the experiment with HeLa it was 1.6 µM; in experiment [3] it was 2.2 µM.
With `COc1cc(C(=O)c2cc3cc(NC(=O)CI)ccc3s2)cc(OC)c1OC`, the half-maximal inhibitory concentration (IC50) is 0.33 µM in experiment [1], 1.4 µM in the experiment with L1210, 1.5 µM in the experiment with HeLa and 2.1 µM in [3].
As for `COc1cc(C(=O)c2cc3cc(NC(=O)CBr)ccc3s2)cc(OC)c1OC`, the IC50 was determined as 0.96 µM in [1]; 0.26 µM in experiment [2]; 1.4 µM in the experiment on L1210; 1.6 µM in the experiment on HeLa; 1.7 µM in experiment [3].
Take `COc1cc(C(=O)c2cc3cc(N(C)C)cc(OC)c3s2)cc(OC)c1OC`: the results for the IC50 (in [1]; in the experiment on HeLa; in experiment [3]) were 0.98 µM, 0.36 µM and 1.1 µM, respectively.
`COc1cc(C(=O)c2sc3c(OC)cccc3c2N)cc(OC)c1OC`: the inhibition at Tubulin (Homo sapiens) [6] stood at 39%. This compound displayed an IC50 in experiment [7] of 2.1 µM.
Regarding `COc1cc(C(=O)c2sc3ccc(N)cc3c2C)cc(OC)c1OC`, the IC50 in [1] came out at 0.1 µM; in experiment [2], 0.072 µM; in the experiment with L1210, 0.008 µM; with HeLa, 0.1 µM; in [3], 0.2 µM; in experiment [7] it was 1.3 µM. Besides, the inhibition at Tubulin (Homo sapiens) [6] came out at 78%.
Turning to `COc1cc(C(=O)c2sc3ccccc3c2N)cc(OC)c1OC`, on Tubulin (Homo sapiens) [6], the inhibition worked out at 39%. For the same compound, the IC50 in [7] is 4.2 µM.
Consider `COc1cc(C(=O)c2cc3cc(NC(=O)CCl)cc(OC)c3s2)cc(OC)c1OC`, for which the IC50 stood at 0.078 µM in experiment [1], 0.072 µM in [2], 0.1 µM in the experiment on HeLa and 0.2 µM in experiment [3].
Regarding `COc1cc(C(=O)c2cc3cc(NC(=O)CI)cc(OC)c3s2)cc(OC)c1OC`, the IC50 worked out at 0.33 µM in [1]; 0.31 µM in experiment [2]; 0.41 µM in the experiment with L1210; 0.2 µM in the experiment on HeLa; 0.37 µM in experiment [3].
For the compound `COc1cc(C(=O)c2cc3cc(N)ccc3s2)cc(OC)c1OC`, the IC50 stood at 0.018 µM in experiment [1]; 0.011 µM in experiment [2]; 0.00078 µM with L1210; 0.013 µM in the experiment with HeLa; 0.0028 µM in experiment [3]; 3.2 µM in experiment [7]. The compound also had an inhibition on Tubulin (Homo sapiens) [6] of 65%.
Regarding `COc1cc(C(=O)c2sc3c(OC)cc(N)cc3c2C)cc(OC)c1OC`, the inhibition at Tubulin (Homo sapiens) [8] worked out at 90%; at Tubulin (Homo sapiens) [6], 95%. Besides, the IC50 was determined as 0.014 µM in [1]; 0.012 µM in the experiment with L1210; 0.013 µM in the experiment with HeLa; 0.015 µM in experiment [3]; 0.48 µM in experiment [7].
On to `C=C(Br)C(=O)Nc1ccc2sc(C(=O)c3cc(OC)c(OC)c(OC)c3)cc2c1`, for which the IC50 in experiment [1] was found to be 0.27 µM; in [2], 0.14 µM; in the experiment on L1210, 0.075 µM; in the experiment with HeLa, 0.7 µM; in experiment [3], 0.17 µM.
For the compound `COc1cc2sc(C(=O)c3cc(OC)c(OC)c(OC)c3)c(C)c2cc1N`, the values for the inhibition at Tubulin (Homo sapiens) [8] and on Tubulin (Homo sapiens) [6] were 83% and 95%, respectively. For the same compound, the IC50 in [1] turned out to be 0.016 µM; in experiment [2] it was 0.019 µM; with L1210 it was 0.019 µM; in [3] it was 0.017 µM; in [7], 0.68 µM.
Turning to `COc1cc(C(=O)c2cc3cc(NC(=O)CBr)cc(OC)c3s2)cc(OC)c1OC`, the IC50 in experiment [1] was 0.36 µM; in [2] it was 0.34 µM; with L1210, 0.42 µM; in the experiment with HeLa, 0.22 µM; in experiment [3], 0.25 µM.

As usually defined, the IC50 is the concentration at which inhibition is half-maximal. As a reminder, the inhibition is the change of the read-out against control, counted positive when it falls. Low values mean a weak effect, high ones a strong effect.
